# From PubChem BioAssay
# SENP7 block = SENP7 protease inhibitors, primary screen, biochemical, luminescence, uHTS. inhibition, % at 5 µM. AID 434973, 2010. Sentrin-specific protease 7 (Homo sapiens), Q9BQF6. recombinant SENP7, Z-RLRGG-aminoluciferin luminescence, 40 min. 330,000 compounds, 1.5% hits;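 active = inhibition above about 50% at the single test dose, limit read from the data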;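 also: plate controls were DMSO with enzyme for no effect and no enzyme buffer wells for full effect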
# SENP8 block-1 = SENP8 protease inhibitors, primary screen, biochemical, luminescence; Sentrin-specific protease 8 (Homo sapiens), Q96LD8; purified SENP8, Z-RLRGG-aminoluciferin cleavage; inhibition, % at 10 µM; 330,000 compounds, 1.2% hits; in the data active = inhibition above about 50%
# Target sequence (Q96LD8 whole entry, looked up): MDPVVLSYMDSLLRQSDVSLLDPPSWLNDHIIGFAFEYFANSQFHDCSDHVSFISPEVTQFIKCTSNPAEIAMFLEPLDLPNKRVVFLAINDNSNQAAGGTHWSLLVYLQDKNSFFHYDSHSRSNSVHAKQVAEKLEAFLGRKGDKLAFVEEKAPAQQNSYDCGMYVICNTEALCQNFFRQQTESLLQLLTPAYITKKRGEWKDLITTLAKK
# SENP6 inh = SENP6 protease inhibitors, primary screen, biochemical, luminescence, uHTS. Sentrin-specific protease 6 (Homo sapiens), Q9GZR1. Recombinant SENP6 catalytic domain, aminoluciferin luminescence. inhibition, % at 10 µM. 330,000 compounds, 1.8% hits;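 active = inhibition above about 50% at the single tested dose, limit read from the data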;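 also: plate controls were DMSO wells with enzyme for no effect and DMSO wells lacking enzyme for full effect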
# SENP1 inh = human SENP1 catalytic domain inhibitors, primary screen, biochemical, FRET, uHTS | 360,000 compounds, 0.21% hits | Sentrin-specific protease 1 (Homo sapiens), Q9P0U3 | AID 624204, 2012 | inhibition, % at 10 µM | recombinant SENP1 catalytic domain, CyPet-SUMO1-YPet FRET cleavage;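 active = inhibition at least 30% at 10 µM, raw YFP signal under a set limit, fluorescence ratio 0.5 to 1.5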;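 also: 0% = enzyme with DMSO and 100% = no enzyme wells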
# Target sequence (Q9P0U3 419-644 limits assumed): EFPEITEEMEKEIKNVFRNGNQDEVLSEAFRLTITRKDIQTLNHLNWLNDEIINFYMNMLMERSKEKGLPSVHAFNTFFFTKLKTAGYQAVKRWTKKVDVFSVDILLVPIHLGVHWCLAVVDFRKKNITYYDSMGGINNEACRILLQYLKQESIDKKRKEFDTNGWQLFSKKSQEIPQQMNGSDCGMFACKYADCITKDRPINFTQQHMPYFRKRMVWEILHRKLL
#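 Material – human SENP1 catalytic domain · Input – SENP1 enzyme, 20 pM final · Compound dosing – single concentration of 10 µM compound, 0.5% DMSO final · Timing – enzyme reaction for 50 min at room temperature, dark · Measured by – FRET fluorescence in CFP and YFP emission channels · Control set – no-enzyme wells low, DMSO-plus-enzyme wells high control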
# SENP8 block-2 = human SENP8 protease inhibitors, primary screen, biochemical, fluorescence, Nedd8 protein substrate, uHTS; Sentrin-specific protease 8 (Homo sapiens), Q96LD8; recombinant SENP8; inhibition, % at 20 µM; 360,000 compounds, 0.64% hits; in the data active = inhibition mostly above about 40%, no sharp cut-off; inactive = mostly below about 27%
# SENP1 inh conf = human SENP1 catalytic domain inhibitors, confirmation, biochemical, FRET endpoint, single concentration; shares compounds with SENP1 inh; 520 compounds, 34% hits; recombinant SENP1, CyPet-SUMO1-YPet FRET cleavage; inhibition, % at 10 µM; in the data active = inhibition mostly above about 35%, no sharp cut-off; inactive = mostly below about 32%;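 also: 0% = enzyme with DMSO and 100% = no enzyme control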
# SENP1 kinetic = human SENP1 catalytic domain inhibitors, confirmation, biochemical, kinetic FRET, single concentration; shares compounds with SENP1 inh; recombinant SENP1, CyPet-SUMO1-YPet FRET kinetic cleavage; inhibition, % at 10 µM; 520 compounds, 26% hits; AID 651690, 2012; in the data active = inhibition mostly above about 32%, no sharp cut-off; inactive = mostly below about 29%;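 also: 0% = DMSO with enzyme and 100% = no enzyme substrate only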
# Active calls of the source: *; / = no result given. Compounds with a hit are over-represented: about 2.5% of the library has one in this group of screens.
SMILES,SENP7 block,SENP8 block-1,SENP6 inh,SENP1 inh,SENP8 block-2,SENP1 inh conf,SENP1 kinetic
CCOC(=O)c1c2c3c(c(Cl)ccc3[nH]c1=O)C(=O)c1ccccc1-2,6,8,18,57*,14,40*,24
Cn1ncc(N=Cc2ccccc2O)c1C(=O)Nc1ccccc1,-7,-4,-8,37*,9,18,28
O=[N+]([O-])c1ccc(-c2cn(-c3ccccc3F)c(=S)[nH]2)cc1,-2,1,-17,30*,31,13,11
CCN(CC)S(=O)(=O)c1cc([N+](=O)[O-])ccc1N=Nc1c(O)[nH]c2ccccc12,/,/,/,46*,43*,4,3
O=C(NC(=S)Nc1ccccc1O)c1cncc(Br)c1,4,-4,-6,30*,8,6,4
O=C(COC(=O)COc1ccc(Br)cc1)NC1CCS(=O)(=O)C1 (centres undefined),/,/,/,4,5,/,/
O=C(NCC1CCCO1)c1sc(=S)n2c1[nH]c(=O)c1ccc(C(=O)N3CCCCC3)cc12 (centres undefined),-3,3,-2,31*,17,42*,19
Cc1nnc(SCC(=O)NC2CCCC(C)C2C)n1N (centres undefined),-11,-13,-22,1,9,/,/
O=C1C=C(c2ccccc2)C(c2ccccc2)C1 (centres undefined),/,/,/,1,0,/,/
CC(C)c1ccc2nc3sc(C(=O)N4CCc5ccccc5C4)c(N)c3cc2c1,4,5,14,61*,-66,81*,51*
O=C(CC[C@H]1O[C@@H](n2ccc(=O)[nH]c2=O)[C@H](O)[C@@H]1O)NCC1CCCO1 (some centres undefined),/,/,/,-1,27,/,/
Cc1cc(=O)oc2cc(OCC(=O)Nc3nccs3)ccc12,29,26,42,1,-83,/,/
O=C(O)c1ccccc1C(=O)Nc1ccccn1,0,2,-17,1,18,/,/
Cc1cccc(CC(=O)NCCS(=O)(=O)N2CCN(c3ccccc3)CC2)c1,/,/,/,0,18,/,/
CCOc1cc(N2CCOCC2)c(OCC)cc1NC(=O)CCS(=O)(=O)c1ccc(Cl)cc1,-7,-8,-6,37*,27,14,14
Cc1ccc(NC(=O)NNC(=O)Cn2nc(-c3ccccc3)c(-c3ccccc3)c(C#N)c2=O)cc1,-10,-7,-21,-1,12,/,/
Nc1ncnc2c1ncn2[C@@H]1O[C@H](CNS(=O)(=O)c2cc(S(=O)(=O)c3ccccc3)cs2)[C@@H](O)[C@H]1O,-8,/,/,0,4,/,/
COc1ccc(Cn2c(N)c(C#N)c3nc4ccccc4nc32)cc1,-3,-4,22,-19,-269,/,/
Cc1cc(C)c2cc(C#N)c(SCC(=O)NCc3ccco3)nc2c1,8,14,20,41*,-63,3,16
O=[N+]([O-])c1cccc(N=Nc2ccc(O)cc2O)c1,/,/,/,3,37,/,/
CCc1nc2ccc(C(=O)N3CCN(C)CC3)cn2c1N(CCC(C)C)CCN(C)C,/,/,/,-60,6,/,/
O=[N+]([O-])c1ccc2[nH]c(O)c(N=Nc3ccc(F)cc3)c2c1,-9,-20,-27,56*,36,10,5
CCN1/C(=C/C=C2/SC(=Nc3cccc4ncccc34)N(C)C2=O)Sc2ccccc21,/,/,/,37*,27,4,8
N#C/C(C(=O)N1CCOCC1)=C1/SC(Cc2ccccc2)C(=O)N1c1ccccc1 (centres undefined),0,-2,-4,37*,12,-5,4
Cc1nnsc1S(=O)c1ccc(Cl)c(Cl)c1 (centres undefined),0,2,-2,1,15,/,/
Cc1csc(SC(C)C(=O)NCC2CCCO2)n1 (centres undefined),4,-5,-7,0,11,/,/
